Assay results taken from ChEMBL document CHEMBL1240423, “Synthesis and evaluation of quinazolinone derivatives as inhibitors of NF-kappaB, AP-1 mediated transcription and eIF-4E mediated translational activation: inhibitors of multi-pathways involve in cancer” (Eur J Med Chem, 2010).

Key:
[1] = biological target: Transcription factor Jun (Homo sapiens) (UniProt P05412); assay: Inhibition of AP1 expressed in HEK293 cells assessed as inhibition of PMA-induced transcriptional activation at 1 uM treated 24 hrs before PMA challenge by luciferase reporter gene assay relative to control; format: cell-based
Chain of Transcription factor Jun (Homo sapiens) (P05412 whole entry): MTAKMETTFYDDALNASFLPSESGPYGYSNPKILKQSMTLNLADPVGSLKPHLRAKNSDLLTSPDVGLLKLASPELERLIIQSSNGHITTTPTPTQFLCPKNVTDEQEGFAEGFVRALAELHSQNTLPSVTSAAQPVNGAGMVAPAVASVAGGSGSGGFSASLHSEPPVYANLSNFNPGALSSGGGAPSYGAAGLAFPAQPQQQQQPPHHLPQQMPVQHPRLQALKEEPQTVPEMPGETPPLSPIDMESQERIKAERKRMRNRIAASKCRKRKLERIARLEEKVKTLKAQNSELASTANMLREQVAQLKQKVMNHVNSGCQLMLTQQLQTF
How it was run: (§1)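 Luciferase reporter screen with each sample in triplicate in two or three independent experiments. Values are the average of those experiments. Rapamycin served as the reference eIF-4E inhibitor.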

HEK293 [2] = assay: Inhibition of NF-kappaB expressed in HEK293 cells assessed as inhibition of TNF-alpha-induced transcriptional activation at 1 uM treated 24 hrs before TNFalpha challenge by luciferase reporter gene assay relative to control; format: cell-based; how it was run: as §1
[3] = Inhibition of NF-kappaB expressed in HEK293 cells assessed as inhibition of TNF-alpha-induced transcriptional activation treated 24 hrs before TNFalpha challenge by luciferase reporter gene assay; format: cell-based
How it was run: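 Six-point dose response […] in ½-log steps, screened as in the primary reporter assay. IC50 calculated from the dose-response data.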

[4] = biological target: Eukaryotic translation initiation factor 4E (Homo sapiens) (UniProt P06730); assay: Inhibition of eIF-4E expressed in human FaDu cells assessed as inhibition of translational activation at 1 uM by luciferase reporter gene assay relative to control; format: cell-based; how it was run: as §1
Chain of Eukaryotic translation initiation factor 4E (Homo sapiens) (P06730 whole entry): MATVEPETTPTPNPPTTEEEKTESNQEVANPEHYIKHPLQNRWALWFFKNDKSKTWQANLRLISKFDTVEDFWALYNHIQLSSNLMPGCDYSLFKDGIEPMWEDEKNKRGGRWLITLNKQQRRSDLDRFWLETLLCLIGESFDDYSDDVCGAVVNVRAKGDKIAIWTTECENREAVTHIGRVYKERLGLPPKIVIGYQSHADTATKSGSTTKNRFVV

HEK293 [5] = assay: Inhibition of NF-kappaB expressed in HEK293 cells assessed as inhibition of TNF-alpha-induced transcriptional activation at 3.3 uM treated 2 hrs before TNFalpha challenge measured after 24 hrs by luciferase reporter gene assay relative to control; format: cell-based
How it was run: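 Stably transfected NF-κB reporter cells plated, then after 24 h pretreated with compound at six concentrations for 2 h before 20 ng/ml TNF-α induction. Cells later lysed, luciferase activity read and normalized.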

FaDu = assay: Cytotoxicity against human FADU cells assessed as growth inhibition at 3.3 uM by MTT assay; format: functional
[6] = Inhibition of NF-kappaB expressed in HEK293 cells assessed as inhibition of TNF-alpha-induced transcriptional activation treated 2 hrs before TNFalpha challenge measured after 24 hrs by luciferase reporter gene assay; format: cell-based
How it was run: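 Stably transfected NF-κB luciferase reporter cells were plated, and 24 h later given test compound at six concentrations for 2 h. TNF-α was then added at 20 ng/ml to induce transcription. Cells were then lysed, luciferase activity was recorded, and values were normalised.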

| SMILES | inhibition [1] [%] | inhibition (HEK293 [2]) [%] | IC50 [3] [µM] | inhibition [4] [%] | inhibition (HEK293 [5]) [%] | inhibition at 3.3 µM (FaDu) [%] | IC50 [6] [µM] |
| --- | --- | --- | --- | --- | --- | --- | --- |
| CCOC(=O)Nc1nc(-c2ccccc2)c(-c2nc3ccccc3c(=O)n2-c2ccccc2)s1 | 7 | 32 | > 10 |  |  |  |  |
| CCOC(=O)Nc1nc(C)c(-c2nc3ccccc3c(=O)n2-c2ccc(Cl)cc2)s1 | 30 | 54 | 16 | 50 | > 70 |  |  |
| O=c1c2ccccc2nc(-c2sc(Nc3ccccc3)nc2-c2ccccc2)n1-c1ccccc1 | 51 | 71 |  | 37 |  |  |  |
| O=c1c2ccccc2nc(-c2sc(Nc3ccc(Cl)cc3)nc2-c2ccccc2)n1-c1ccc(Cl)cc1 | 47 | 62 | 3.3 | 34 | > 70 |  |  |
| O=C(Nc1nc(-c2ccccc2)c(-c2nc3ccccc3c(=O)n2-c2ccc(Cl)cc2)s1)c1ccccc1 | 36 | 73 |  | 39 |  |  |  |
| CNc1nc(-c2ccccc2)c(-c2nc3ccccc3c(=O)n2-c2ccccc2)s1 | 58 | 71 |  | 33 |  |  |  |
| O=c1c2ccccc2nc(-c2sc(Nc3ccccc3)nc2-c2ccccc2)n1-c1ccc(Cl)cc1 | 39 | 67 |  | 38 |  |  |  |
| Cc1nc(Nc2ccc(Cl)cc2)sc1-c1nc2ccccc2c(=O)n1-c1ccc(Cl)cc1 | 75 | 79 | 15 | 26 |  |  |  |
| O=c1c2ccccc2nc(-c2sc(Nc3ccc(Cl)cc3)nc2-c2ccccc2)n1-c1ccccc1 | 57 | 71 |  |  |  |  |  |
| O=C(Nc1nc(-c2ccccc2)c(-c2nc3ccccc3c(=O)n2-c2ccccc2)s1)c1ccccc1 | 26 | 43 |  | 30 |  |  |  |
| CNc1nc(C)c(-c2nc3ccccc3c(=O)n2-c2ccc(Cl)cc2)s1 |  | 80 | 12 | 61 |  | 20 | 3.3 |
| COc1ccc(-n2c(-c3sc(Nc4ccc(Cl)cc4)nc3-c3ccccc3)nc3ccccc3c2=O)cc1 | 59 | 46 | 20 | 32 | > 70 |  |  |
| CCOC(=O)Nc1nc(-c2ccccc2)c(-c2nc3ccccc3c(=O)n2-c2ccc(Cl)cc2)s1 | 20 | 24 |  | 18 |  |  |  |
| COc1ccc(-n2c(-c3sc(NC(=O)c4ccccc4)nc3-c3ccccc3)nc3ccccc3c2=O)cc1 | 8 | 12 |  | 31 |  |  |  |
| CNc1nc(-c2ccccc2)c(-c2nc3ccccc3c(=O)n2-c2ccc(Cl)cc2)s1 | 67 | 72 | > 250 | 40 |  |  |  |
| Cc1nc(Nc2ccccc2)sc1-c1nc2ccccc2c(=O)n1-c1ccc(Cl)cc1 | 29 | 66 |  | 67 |  |  | 5.5 |
| COc1ccc(-n2c(-c3sc(Nc4ccccc4)nc3-c3ccccc3)nc3ccccc3c2=O)cc1 | 19 | 63 |  | 16 |  |  |  |
| CCOC(=O)Nc1nc(-c2ccccc2)c(-c2nc3ccccc3c(=O)n2-c2ccc(OC)cc2)s1 | 34 | 29 |  | 15 |  |  |  |
